Screening results from PubChem BioAssay.
The list is not random: actives were taken first. Their share in the collection is about 5.5%.
Cl transport mod – modulates chloride dependent transport by human KCC2 | Q9H2X9 | KCC2 cells, thallium flux FluoZin-2 fluorescence | B-score of Tl+ flux slope (higher = more flux/activation; lower = inhibition) at 10 µM | actives 2.2% (n = 190,000);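 active = thallium flux slope and its plate-corrected score both differing from the plate sample mean at a set confidence after two filtering rounds, in either direction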;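 note: slope of fluorescence scaled to starting intensity during 10 to 20 s after thallium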
Target sequence (Q9H2X9 whole entry, looked up): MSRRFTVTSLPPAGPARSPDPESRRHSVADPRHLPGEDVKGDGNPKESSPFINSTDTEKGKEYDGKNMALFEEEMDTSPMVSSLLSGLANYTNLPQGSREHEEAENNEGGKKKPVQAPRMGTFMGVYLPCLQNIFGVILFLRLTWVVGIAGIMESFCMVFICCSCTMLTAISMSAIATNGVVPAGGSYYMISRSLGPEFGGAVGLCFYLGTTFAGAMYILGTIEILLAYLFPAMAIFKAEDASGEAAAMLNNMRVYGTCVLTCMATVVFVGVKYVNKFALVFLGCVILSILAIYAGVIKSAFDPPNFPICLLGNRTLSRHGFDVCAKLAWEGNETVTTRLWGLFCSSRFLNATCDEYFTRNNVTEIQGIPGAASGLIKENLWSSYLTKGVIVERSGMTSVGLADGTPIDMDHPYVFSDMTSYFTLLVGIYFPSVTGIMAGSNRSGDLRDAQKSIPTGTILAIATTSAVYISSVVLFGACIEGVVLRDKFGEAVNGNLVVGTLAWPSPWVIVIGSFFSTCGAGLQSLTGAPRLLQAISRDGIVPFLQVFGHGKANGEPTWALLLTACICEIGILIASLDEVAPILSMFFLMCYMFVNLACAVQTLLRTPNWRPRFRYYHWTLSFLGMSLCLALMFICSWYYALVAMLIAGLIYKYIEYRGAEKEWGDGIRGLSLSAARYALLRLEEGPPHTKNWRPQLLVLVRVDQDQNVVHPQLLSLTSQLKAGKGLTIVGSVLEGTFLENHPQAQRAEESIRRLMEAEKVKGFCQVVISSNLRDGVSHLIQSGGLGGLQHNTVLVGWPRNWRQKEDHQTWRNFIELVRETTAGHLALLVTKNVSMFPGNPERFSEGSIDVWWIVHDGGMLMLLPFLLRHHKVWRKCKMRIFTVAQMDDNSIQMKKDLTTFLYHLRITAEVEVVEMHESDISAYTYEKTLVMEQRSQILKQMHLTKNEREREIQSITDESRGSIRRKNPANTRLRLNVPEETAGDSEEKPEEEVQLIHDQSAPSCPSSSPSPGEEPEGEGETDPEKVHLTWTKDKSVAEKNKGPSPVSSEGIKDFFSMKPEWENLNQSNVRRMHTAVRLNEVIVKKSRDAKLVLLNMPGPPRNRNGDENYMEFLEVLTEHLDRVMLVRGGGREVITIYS
RAM inhibit – inhibitors of the yeast RAM network; actives 1.8% (n = 190,000); S. cerevisiae dse1pr::URA3 reporter, 5-FOA growth OD615, 2 d; analog-sensitive cbk1-as2 kinase mutant strain; inhibition, % at 50 µM;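 active = inhibition above a set limit, 3 SD over mean compound inhibition, cut at about 8.4% in these data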;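 note: 0% = DMSO-only wells with no growth and 100% = 10 µM 1-NA-PP1 full growth; inhibition rescues growth on 5-FOA so higher OD means more RAM inhibition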
Yeast lifespan up – yeast lifespan extension; S. cerevisiae growth with nicotinamide, OD615; deaD strain in restrictive glucose medium; inhibition of the nicotinamide effect, % at 10 µM; actives 0.68% (n = 130,000); AID 775;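 active = inhibition above a set limit, placed 3 SD over the median of all compounds, cut at about 26% in these data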;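 note: 0% = nicotinamide-treated wells and 100% = cells grown without nicotinamide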
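System: DeaD-strain S. cerevisiae / Buffer or medium: CSMM-D, restrictive glucose (dextrose) synthetic minimal medium / Probe or stimulus: nicotinamide, 1.5 mM, co-present with compound / Compound: one concentration, 10 µM, DMSO 0.25% / Incubation: 48 h compound exposure at 30 °C, humidified / Technique: optical density (absorbance) at 615 nm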
WT yeast gro inh – growth inhibition of WT yeast, mitochondrial fusion screen; mitochondrial fusion phenotypic screen, WT strain; inhibition, % at 10 µM; actives 2.1% (n = 190,000); in the data active = inhibition above about 58%; tested in S. cerevisiae
BB579 growth dn – reduces growth of yeast BB579 in restrictive medium; S. cerevisiae BB579 growth, OD615, 48 h; inhibition, % at 10 µM; actives 0.51% (n = 140,000);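 active = inhibition above a set limit, 3 SD over the mean compound inhibition, cut at about 44% in these data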
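Assay system – yeast BB579 (DeaD) · Dosing – single compound dose of 10 µM, 0.25% DMSO final · Detection – OD615 turbidity measurement · Buffer or medium – CSMM-D restrictive synthetic medium containing dextrose (glucose) · Benchmarks – positive control amphotericin B 10 µg/mL · Incubation – 48 h exposure, 30 °C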
The depositor's hits bear a star.

Screening CCCCC(Sc1nc(N)c(NC(=O)c2ccc(OC)cc2)c(=O)[nH]1)C(=O)O (configuration not stated) returned Cl transport mod -0.0365, RAM inhibit 1.3 and WT yeast gro inh -5.1.
For CCc1ccc(/C=C2\Oc3cc(OS(C)(=O)=O)ccc3C2=O)cc1 the results were Cl transport mod -0.497, RAM inhibit 8.5*, Yeast lifespan up -2.9, WT yeast gro inh 5.3 and BB579 growth dn -71.5.
`COc1cc(NC(=S)N2CCCCC2C)c(OC)cc1Cl` (configuration not stated) gave Cl transport mod -0.553, RAM inhibit 1.5 and WT yeast gro inh 5.0.
Cc1cc2cc(C=C(C#N)C#N)c(Cl)nc2cc1C was read as Cl transport mod -0.162, RAM inhibit 0.4, Yeast lifespan up 31.6*, WT yeast gro inh 5.0 and BB579 growth dn -24.9.
For CCCCNC(=O)C(=O)N/N=C/c1ccc(OCC(=O)Nc2cccc(OC)c2)c(OC)c1 the results were Cl transport mod -0.695, RAM inhibit 1.2, Yeast lifespan up -5.6, WT yeast gro inh -17.4 and BB579 growth dn -24.3.
For NC(=O)C1(N2CCCCC2)CCN(c2nc(-c3ccc(Br)cc3)cs2)CC1 the results were RAM inhibit -0.8, Yeast lifespan up -13.6, WT yeast gro inh 65.0* and BB579 growth dn -41.3.
For Cc1ccc(C2c3c(oc4ccc(Cl)cc4c3=O)C(=O)N2CCCN2CCOCC2)o1 (configuration not stated) the results were Cl transport mod 6.58*, RAM inhibit -0.5, Yeast lifespan up 4.6, WT yeast gro inh -1.2 and BB579 growth dn 10.2.
`COc1cccc(N2C(=O)c3ccncc3C2=O)c1` gave Cl transport mod 0.142, RAM inhibit 0.5, Yeast lifespan up 3.6, WT yeast gro inh 4.0 and BB579 growth dn -84.1.
Screening COc1ccccc1OCC#CCNC1CCCCC1C (configuration not stated) returned Cl transport mod 0.0542, RAM inhibit 1.1 and WT yeast gro inh -7.0.
COc1ccccc1Nc1nnc(SCc2cc(=O)n3ccsc3n2)s1 was read as Cl transport mod -0.85 and RAM inhibit 2.3.
For O=C(N/N=C/c1ccc(O)cc1)c1cc[n+](Cc2ccccc2)cc1 the results were Cl transport mod 0.203, RAM inhibit -0.9, Yeast lifespan up 1.6, WT yeast gro inh 1.1 and BB579 growth dn -23.5.
COc1ccc(N(CC(=O)N/N=C/c2ccc3c(c2)OCO3)S(=O)(=O)c2ccccc2)cc1 was read as Cl transport mod 0.8, RAM inhibit 9.2* and WT yeast gro inh -2.6.
Screening O=C(Nc1ccccc1)OC1CC2CC1C1CCCC21 (configuration not stated) returned Cl transport mod -1.2, RAM inhibit 1.0 and WT yeast gro inh 80.4*.
Screening Cn1c2ccccc2c2cc(C(=O)O)ccc21 returned Cl transport mod -0.509, RAM inhibit 2.9, Yeast lifespan up -11.7, WT yeast gro inh -5.8 and BB579 growth dn 76.9*.
For O=C(c1ccc(COc2ccc(Cl)cc2)cc1)N1CCCCC1 the results were Cl transport mod -0.401, RAM inhibit -1.9 and WT yeast gro inh 59.6*.
For COc1ccc(/C=C2\SC(=S)NC2=O)cc1OS(=O)(=O)c1ccc(NC(C)=O)cc1 the results were Cl transport mod -2.83, RAM inhibit 5.5 and WT yeast gro inh -2.8.
Screening C/C=C\C=C\C(=O)Nc1cccc(C2=NOC3(C2)C[C@@H](C(N)=O)N(C(=O)C(c2ccccc2)c2ccccc2)C3)c1 (some centres not stated) returned Cl transport mod 0.0357.
Cc1nnc(SCC(=O)Nc2cccc(S(=O)(=O)N(C)c3ccccc3)c2)s1 was read as Cl transport mod -0.636, RAM inhibit 1.7, Yeast lifespan up -6.6, WT yeast gro inh -22.7 and BB579 growth dn -7.6.
`O=C(NCC1CCCO1)C1CCC(=O)N1Cc1ccccc1Cl` (configuration not stated) gave Cl transport mod -1.05, RAM inhibit -0.9, Yeast lifespan up -6.4, WT yeast gro inh 91.3* and BB579 growth dn -22.3.
For Cc1ccc(CSCc2nc3ccccc3[nH]2)cc1 the results were Cl transport mod -0.25, RAM inhibit -0.1 and WT yeast gro inh 67.5*.
CC1CCN(c2ccc(NC(=S)NC(=O)c3ccco3)cc2)CC1 was read as Cl transport mod 25.3*, RAM inhibit -0.3, Yeast lifespan up -24.8, WT yeast gro inh 20.9 and BB579 growth dn -36.7.
Screening CC1CCCC(C)N1CC(O)COc1c(F)cc(Br)cc1F (configuration not stated) returned Cl transport mod 0.941, RAM inhibit 0.4 and WT yeast gro inh -13.2.
[N-]=[N+]=CC(=O)C(Cc1ccccc1)N1C(=O)c2ccccc2C1=O (configuration not stated) was read as Cl transport mod -1.13, RAM inhibit 2.4, Yeast lifespan up 33.6*, WT yeast gro inh 6.7 and BB579 growth dn -11.9.
Cc1c(-c2ccccc2)sc2nc[nH]c(=S)c12 was read as Cl transport mod 90*, RAM inhibit 4.6 and WT yeast gro inh 10.1.
CC(C)COc1cccc(C(=O)NC(=S)NCc2cccnc2)c1 was read as Cl transport mod 1.16, RAM inhibit 0.5, Yeast lifespan up -1.8, WT yeast gro inh 40.1 and BB579 growth dn -9.0.
CCCCCOc1ccc(CSC(=N)N)cc1[N+](=O)[O-] was read as Cl transport mod 0.0347, RAM inhibit 2.1, Yeast lifespan up -30.9, WT yeast gro inh 77.0* and BB579 growth dn -3.5.
Screening Cn1nc(C(=O)Nc2c(-c3ccccc3)nc3sccn23)c2ccccc2c1=O returned Cl transport mod 0.155, RAM inhibit 9.2*, Yeast lifespan up 2.3, WT yeast gro inh 1.3 and BB579 growth dn -22.3.
Screening CCOc1ccc(CN(C)CC(=O)Nc2ccc(N3CCOCC3)cc2)cc1OC returned Cl transport mod -2.32, RAM inhibit 0.2, Yeast lifespan up 2.6, WT yeast gro inh 2.3 and BB579 growth dn -9.8.
Screening NC(=O)c1ccc2c(=O)n3c(-c4cccs4)csc3nc2c1 returned Cl transport mod 0.74.
Screening Cc1onc(-c2ccccc2Cl)c1C(=O)NCc1ccccn1 returned Cl transport mod -0.072, RAM inhibit 1.5, Yeast lifespan up -5.4, WT yeast gro inh -2.3 and BB579 growth dn -22.1.
CCCOC(=O)c1ccc(NC(=O)/C=C/c2cccs2)cc1 was read as Cl transport mod -0.734, RAM inhibit 10.0*, Yeast lifespan up -6.3, WT yeast gro inh 41.4 and BB579 growth dn -33.9.
`COc1ccc(OCC(=O)NNC(=O)C(=O)Nc2ccc(C)cc2)cc1` gave Cl transport mod 21.9*, RAM inhibit 3.8, Yeast lifespan up -0.7, WT yeast gro inh -4.8 and BB579 growth dn -30.1.
